Calls of active or inactive are those of the source.
Assays:
Rattus norvegicus [1] = experiment: Analgesic activity against formalin-induced inflammatory pain in rat assessed as reduction of pain behavior time at 60 µg/ 10 ul, sc administered after 10 mins at 5 mins intervals (reference value: 47.05 +/- 8.53 seconds); type: functional
[2] = molecular target: T1, Voltage-dependent T-type calcium channel subunit alpha-1G (Homo sapiens, UniProt O43497); experiment: Inhibition of T-type alpha1G channel expressed in HEK293 cells by whole-cell patch-clamp method; type: cell-based
T1 sequence (O43497 whole entry): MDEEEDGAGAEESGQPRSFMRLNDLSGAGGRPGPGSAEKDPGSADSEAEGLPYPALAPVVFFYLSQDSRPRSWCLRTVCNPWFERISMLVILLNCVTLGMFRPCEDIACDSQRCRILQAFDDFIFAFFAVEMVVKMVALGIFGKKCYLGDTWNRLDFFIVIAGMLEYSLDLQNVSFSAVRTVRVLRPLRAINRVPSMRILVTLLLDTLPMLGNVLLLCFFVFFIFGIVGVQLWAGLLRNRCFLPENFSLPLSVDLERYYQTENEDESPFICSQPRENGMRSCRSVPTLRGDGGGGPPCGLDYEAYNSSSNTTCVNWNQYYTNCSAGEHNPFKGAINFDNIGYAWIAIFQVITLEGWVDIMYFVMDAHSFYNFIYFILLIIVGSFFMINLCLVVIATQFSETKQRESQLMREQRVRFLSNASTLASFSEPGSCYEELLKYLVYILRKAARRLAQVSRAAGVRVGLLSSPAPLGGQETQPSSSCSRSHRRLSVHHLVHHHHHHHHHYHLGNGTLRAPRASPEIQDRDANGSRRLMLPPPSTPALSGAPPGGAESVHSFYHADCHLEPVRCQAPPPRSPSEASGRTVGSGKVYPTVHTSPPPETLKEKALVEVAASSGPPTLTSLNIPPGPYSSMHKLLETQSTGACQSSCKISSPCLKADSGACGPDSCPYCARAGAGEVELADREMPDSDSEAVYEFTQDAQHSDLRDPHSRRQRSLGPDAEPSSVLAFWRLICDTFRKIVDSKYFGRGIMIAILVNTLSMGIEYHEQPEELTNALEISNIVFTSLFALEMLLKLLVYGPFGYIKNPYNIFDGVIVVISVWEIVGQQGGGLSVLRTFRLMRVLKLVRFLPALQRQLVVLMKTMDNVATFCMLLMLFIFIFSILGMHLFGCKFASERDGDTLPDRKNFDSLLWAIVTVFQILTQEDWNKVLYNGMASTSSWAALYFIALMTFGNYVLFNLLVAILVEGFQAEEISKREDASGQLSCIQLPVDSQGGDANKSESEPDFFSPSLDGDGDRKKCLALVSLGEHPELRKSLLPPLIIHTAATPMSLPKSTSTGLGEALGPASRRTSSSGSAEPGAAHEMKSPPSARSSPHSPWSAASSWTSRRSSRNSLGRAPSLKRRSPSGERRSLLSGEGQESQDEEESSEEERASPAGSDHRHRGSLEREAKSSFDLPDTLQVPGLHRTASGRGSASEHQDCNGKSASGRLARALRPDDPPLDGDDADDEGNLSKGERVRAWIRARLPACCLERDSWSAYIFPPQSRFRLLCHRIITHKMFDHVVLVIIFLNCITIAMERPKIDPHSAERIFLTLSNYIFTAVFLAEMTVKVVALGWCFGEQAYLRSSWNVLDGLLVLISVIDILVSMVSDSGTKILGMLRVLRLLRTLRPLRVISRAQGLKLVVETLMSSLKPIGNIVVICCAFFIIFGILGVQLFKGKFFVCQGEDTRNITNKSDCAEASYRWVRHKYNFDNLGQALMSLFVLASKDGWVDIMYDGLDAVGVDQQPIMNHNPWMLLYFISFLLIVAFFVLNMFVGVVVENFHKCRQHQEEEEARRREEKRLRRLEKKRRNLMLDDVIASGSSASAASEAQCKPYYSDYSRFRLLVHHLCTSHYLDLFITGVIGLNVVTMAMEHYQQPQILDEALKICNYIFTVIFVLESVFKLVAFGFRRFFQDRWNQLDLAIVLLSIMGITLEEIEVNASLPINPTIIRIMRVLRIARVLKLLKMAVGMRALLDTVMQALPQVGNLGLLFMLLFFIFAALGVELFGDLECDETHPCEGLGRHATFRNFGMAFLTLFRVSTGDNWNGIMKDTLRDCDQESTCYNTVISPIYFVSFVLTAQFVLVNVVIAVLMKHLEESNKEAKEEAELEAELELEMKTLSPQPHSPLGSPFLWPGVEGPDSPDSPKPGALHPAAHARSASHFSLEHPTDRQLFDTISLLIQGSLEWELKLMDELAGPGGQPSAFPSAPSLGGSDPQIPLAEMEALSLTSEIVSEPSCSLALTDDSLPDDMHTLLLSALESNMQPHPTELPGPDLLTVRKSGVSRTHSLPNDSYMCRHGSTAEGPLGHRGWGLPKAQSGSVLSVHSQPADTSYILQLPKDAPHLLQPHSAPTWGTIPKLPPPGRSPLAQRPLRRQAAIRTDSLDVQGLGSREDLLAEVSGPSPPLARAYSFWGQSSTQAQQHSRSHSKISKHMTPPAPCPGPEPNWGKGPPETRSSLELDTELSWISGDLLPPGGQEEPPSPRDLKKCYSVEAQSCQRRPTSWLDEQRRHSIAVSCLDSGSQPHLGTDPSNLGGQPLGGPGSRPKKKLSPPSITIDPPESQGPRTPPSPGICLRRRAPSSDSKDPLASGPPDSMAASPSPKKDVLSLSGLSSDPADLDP
In short: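 HEK293 cells stably expressing α1G (Cav3.1); whole-cell patch clamp. External solution in mM: 140 NaCl, 2 CaCl2, 10 Hepes, 10 glucose, pH 7.4.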

[3] = molecular target: Voltage-dependent N-type calcium channel subunit alpha-1B (Homo sapiens) (UniProt Q00975); experiment: Inhibition of N-type Alpha-1B channel expressed in HEK293 cells by whole-cell patch-clamp method; type: cell-based; parameters: concentration or dose not given beside the values; conditions: concentration not given here
Voltage-dependent N-type calcium channel subunit alpha-1B (Homo sapiens), sequence (Q00975 whole entry, looked up): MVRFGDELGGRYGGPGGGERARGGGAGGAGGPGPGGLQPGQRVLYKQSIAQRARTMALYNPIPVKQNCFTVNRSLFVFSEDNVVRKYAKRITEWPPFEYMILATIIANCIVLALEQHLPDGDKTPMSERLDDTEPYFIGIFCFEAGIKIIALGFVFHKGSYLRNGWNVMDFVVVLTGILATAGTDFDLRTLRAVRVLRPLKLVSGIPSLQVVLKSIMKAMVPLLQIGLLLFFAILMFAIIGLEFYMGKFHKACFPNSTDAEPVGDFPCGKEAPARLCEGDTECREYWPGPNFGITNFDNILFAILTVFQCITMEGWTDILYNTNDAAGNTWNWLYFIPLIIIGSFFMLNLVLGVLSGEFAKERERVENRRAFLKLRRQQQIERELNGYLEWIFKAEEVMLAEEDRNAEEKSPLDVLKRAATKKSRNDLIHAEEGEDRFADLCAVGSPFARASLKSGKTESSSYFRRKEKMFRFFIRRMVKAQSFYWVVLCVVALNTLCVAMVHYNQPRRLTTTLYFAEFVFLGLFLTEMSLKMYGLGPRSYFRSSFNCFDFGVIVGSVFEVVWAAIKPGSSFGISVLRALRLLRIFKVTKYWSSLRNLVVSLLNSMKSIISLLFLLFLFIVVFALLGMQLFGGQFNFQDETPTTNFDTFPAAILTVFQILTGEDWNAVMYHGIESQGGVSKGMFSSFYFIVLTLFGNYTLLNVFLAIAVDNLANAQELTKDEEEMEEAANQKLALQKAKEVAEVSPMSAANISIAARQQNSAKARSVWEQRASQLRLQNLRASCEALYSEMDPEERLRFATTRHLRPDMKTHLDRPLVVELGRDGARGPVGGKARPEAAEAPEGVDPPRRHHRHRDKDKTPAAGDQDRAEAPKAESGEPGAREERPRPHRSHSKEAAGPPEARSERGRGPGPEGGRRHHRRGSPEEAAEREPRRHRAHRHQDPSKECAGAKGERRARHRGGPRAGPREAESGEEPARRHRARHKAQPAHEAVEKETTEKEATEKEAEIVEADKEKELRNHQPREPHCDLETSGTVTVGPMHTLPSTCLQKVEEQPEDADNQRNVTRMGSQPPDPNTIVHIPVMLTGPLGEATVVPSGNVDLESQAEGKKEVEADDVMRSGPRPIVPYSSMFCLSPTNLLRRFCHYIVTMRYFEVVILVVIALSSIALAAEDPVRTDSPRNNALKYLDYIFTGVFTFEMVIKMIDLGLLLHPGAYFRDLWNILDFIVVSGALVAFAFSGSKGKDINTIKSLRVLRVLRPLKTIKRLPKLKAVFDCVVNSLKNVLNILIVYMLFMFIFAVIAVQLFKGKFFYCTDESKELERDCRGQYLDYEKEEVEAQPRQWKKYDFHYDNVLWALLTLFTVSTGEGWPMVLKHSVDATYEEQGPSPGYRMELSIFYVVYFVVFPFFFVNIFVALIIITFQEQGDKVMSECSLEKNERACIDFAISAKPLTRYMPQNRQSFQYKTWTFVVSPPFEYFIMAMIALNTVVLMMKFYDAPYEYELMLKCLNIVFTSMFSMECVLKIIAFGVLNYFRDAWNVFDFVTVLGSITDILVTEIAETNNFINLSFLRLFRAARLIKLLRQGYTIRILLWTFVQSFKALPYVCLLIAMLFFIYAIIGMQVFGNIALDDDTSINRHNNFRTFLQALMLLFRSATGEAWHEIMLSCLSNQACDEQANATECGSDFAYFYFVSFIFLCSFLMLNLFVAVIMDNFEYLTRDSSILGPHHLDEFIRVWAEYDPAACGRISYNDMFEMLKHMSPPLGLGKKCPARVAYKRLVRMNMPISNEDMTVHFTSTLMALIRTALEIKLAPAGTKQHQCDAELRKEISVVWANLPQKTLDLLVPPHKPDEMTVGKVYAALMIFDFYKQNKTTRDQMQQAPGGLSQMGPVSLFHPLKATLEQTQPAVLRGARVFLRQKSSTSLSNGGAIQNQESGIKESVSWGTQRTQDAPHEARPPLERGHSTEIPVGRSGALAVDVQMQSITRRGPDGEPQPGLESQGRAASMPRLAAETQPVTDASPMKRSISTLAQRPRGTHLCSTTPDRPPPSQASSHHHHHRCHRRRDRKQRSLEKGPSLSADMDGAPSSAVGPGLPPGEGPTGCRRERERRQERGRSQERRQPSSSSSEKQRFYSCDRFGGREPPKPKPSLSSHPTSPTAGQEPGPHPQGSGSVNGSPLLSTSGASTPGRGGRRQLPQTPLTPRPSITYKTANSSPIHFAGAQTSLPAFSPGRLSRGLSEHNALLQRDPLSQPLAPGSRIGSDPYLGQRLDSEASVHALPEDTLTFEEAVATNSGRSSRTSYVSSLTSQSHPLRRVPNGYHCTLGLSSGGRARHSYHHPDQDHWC

Rattus norvegicus [4] = experiment: Anti-cold allodynic activity in rat assessed as tail withdrawal latency at 60 mg/kg, ip measured within cut-off time of 15 seconds for up to 24 hrs; type: functional, organism-based; parameters: dose 60 mg/kg
In short: (§1)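 At 2 weeks, after a baseline test, 60 mg/kg was given ip in methyl pyrrolidone/Tween 80/saline (1:1:8). Tail withdrawal latency to 4 °C (cold) or 40 °C (warm) water immersion was read at 1, 3, 5 and 24 h, with a 15 s cut-off. Versus baseline by repeated-measures ANOVA with Bonferroni t-test.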

Rattus norvegicus [5] = experiment: Anti-warm allodynic activity in rat assessed as tail withdrawal latency at 60 mg/kg, ip measured within cut-off time of 15 seconds for up to 24 hrs; type: functional, organism-based; parameters: dose 60 mg/kg; in short: as §1
Rattus norvegicus [6] = experiment: Analgesic activity against formalin-induced inflammatory pain in rat assessed as reduction of time spent on paw licking, shaking or biting at 60 ug, sc administered after 50 mins at 5 mins intervals; conditions: route subcutaneous
Rattus norvegicus [7] = experiment: Antinociceptive activity against von Frey hair mechanically stimulated neuropathic pain in rat assessed as withdrawal threshold at 60 mg/kg, ip administered 2 weeks after surgery; type: functional, organism-based; parameters: dose 60 mg/kg
In short: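 Tail nerve injury rats (unilateral caudal trunk transection between S1 and S2 under enflurane) received a baseline test 2 weeks post-injury. They were then dosed at 60 mg/kg ip in methyl pyrrolidone/Tween 80/saline (1:1:8). Tail withdrawal to von Frey filaments was retested at 1, 3, 5 and 24 h. Versus baseline by one-way repeated-measures ANOVA with Bonferroni t-test.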

[8] = molecular target: Voltage-dependent N-type calcium channel subunit alpha-1B (Homo sapiens) (UniProt Q00975); experiment: Inhibition of N-type Alpha-1B channel expressed in HEK293 cells at 10 uM by whole-cell patch-clamp method; type: cell-based
Rattus norvegicus [9] = experiment: Analgesic activity against formalin-induced inflammatory pain in rat assessed as reduction of time spent on paw licking, shaking, biting at 60 ug, sc administered after 50 mins at 5 mins intervals(reference value: 334.21 +/- 51.10 seconds); conditions: route subcutaneous
[10] = Inhibition of T-type Cav3 channel
In short: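 Whole-cell patch clamp on HEK293 cells stably expressing Cav3.1 (α1G). External solution was 140 mM NaCl, 2 mM CaCl2, 10 mM Hepes and 10 mM glucose, pH 7.4. Currents were evoked every 15 s by a 50 ms depolarizing voltage step.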

[11] = Inhibition of L-type calcium channel
[12] = molecular target: Voltage-dependent T-type calcium channel subunit alpha-1I (Homo sapiens, UniProt Q9P0X4); experiment: Inhibition of T-type Cav3.3 channel
[13] = molecular target: Voltage-dependent T-type calcium channel subunit alpha-1H (Homo sapiens, UniProt O95180); experiment: Inhibition of T-type Cav3.2 channel
[14] = molecular target: T1, Voltage-dependent T-type calcium channel subunit alpha-1G; experiment: Inhibition of T-type Cav3.1 channel

SMILES | IC50 [2] [nM] | inhibition [3] [%] | also measured
NCCCC(=O)N1CCN(C(c2ccccc2)c2ccc(Cl)cc2)CC1 (stereo not drawn) | 3710 | 10 | Time (Rattus norvegicus [1]): 2.41 s; Activity (Rattus norvegicus [4]): Active; Activity (Rattus norvegicus [5]): Active; Time (Rattus norvegicus [6]): 62.57 s; Activity (Rattus norvegicus [7]): Active
O=C(CCCNCC1CCCCC1)N1CCN(C(c2ccccc2)c2ccc(Cl)cc2)CC1 (stereo not drawn) | 190 | 84.9 | Time (Rattus norvegicus [1]): 1.8 s; Activity (Rattus norvegicus [4]): Active; inhibition [8]: 80%; Time (Rattus norvegicus [9]): 24.32 s; Activity (Rattus norvegicus [5]): Active; Activity (Rattus norvegicus [7]): inactive
NCC1(CC(=O)O)CCCCC1 |  |  | Activity (Rattus norvegicus [4]): Active; Activity (Rattus norvegicus [5]): Active; Activity (Rattus norvegicus [7]): Active
CCC(CC)CNCCCC(=O)N1CCN(C(c2ccccc2)c2ccc(Cl)cc2)CC1 (stereo not drawn) | 1540 | 16.8 | 
O=C(CCCNCc1ccc([N+](=O)[O-])cc1)N1CCN(C(c2ccccc2)c2ccc(Cl)cc2)CC1 (stereo not drawn) | 600 | 88.8 | inhibition [8]: 80%
O=C(CCCNCc1ccccc1)N1CCN(C(c2ccccc2)c2ccc(Cl)cc2)CC1 (stereo not drawn) | 1670 | 69.8 | 
CC(C)c1ccc(CNCCCC(=O)N2CCN(C(c3ccccc3)c3ccc(Cl)cc3)CC2)cc1 (stereo not drawn) | 280 | 80.2 | inhibition [8]: 80%
CC(C)CNCCCC(=O)N1CCN(C(c2ccccc2)c2ccc(Cl)cc2)CC1 (stereo not drawn) | 360 | 13.3 | 
CCNCCCC(=O)N1CCN(C(c2ccccc2)c2ccc(Cl)cc2)CC1 (stereo not drawn) | 420 | 20 | 
COc1ccc(CNCCCC(=O)N2CCN(C(c3ccccc3)c3ccc(Cl)cc3)CC2)cc1 (stereo not drawn) | 16100 | 49.6 | 
O=c1[nH]c2ccccc2n1C1CCN(CCCC(c2ccc(F)cc2)c2ccc(F)cc2)CC1 |  |  | INH [10]: 40 nM
O=C(CCCNCc1c(Cl)cccc1Cl)N1CCN(C(c2ccccc2)c2ccc(Cl)cc2)CC1 (stereo not drawn) | 1020 | 78.4 | 
COCC(=O)O[C@]1(CCN(C)CCCc2nc3ccccc3[nH]2)CCc2cc(F)ccc2[C@@H]1C(C)C [MIBEFRADIL] |  |  | IC50 [11]: 10 µM
Fc1ccc(C(c2ccc(F)cc2)N2CCN(C/C=C/c3ccccc3)CC2)cc1 [FLUNARIZINE] |  |  | Kd [12]: 840 nM; Kd [13]: 3.6 µM; Kd [14]: 530 nM
CN(C)c1ccc(CNCCCC(=O)N2CCN(C(c3ccccc3)c3ccc(Cl)cc3)CC2)cc1 (stereo not drawn) | 2320 | 10.8 | 
